Source: ChEMBL document CHEMBL1132312, “Conformationally constrained butyrophenones with mixed dopaminergic (D(2)) and serotoninergic (5-HT(2A), 5-HT(2C)) affinities: synthesis, pharmacology, 3D-QSAR, and molecular modeling of (aminoalkyl)benzo- and -thienocycloalkanones as putative atypical antipsychotics” (J Med Chem, 1999)

Assays:
[1] = pA2 value was evaluated by measuring the inhibition of the 5-HT-induced contraction of rat aorta.; assay type: functional, tissue-based
In short: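 Thoracic aorta rings, denuded, from male 250-350-g Sprague-Dawley rats. Isometric force recorded after 60 min equilibration under 2 g load, then sensitized with 10 µM 5-HT for 8 min.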

[2] = target: T1, 5-hydroxytryptamine receptor 2A (Rattus norvegicus, UniProt P14842); experiment: In vitro ability to displace [3H]ketanserin binding from 5-hydroxytryptamine 2A receptor in rat membrane.
T1 sequence (P14842 whole entry): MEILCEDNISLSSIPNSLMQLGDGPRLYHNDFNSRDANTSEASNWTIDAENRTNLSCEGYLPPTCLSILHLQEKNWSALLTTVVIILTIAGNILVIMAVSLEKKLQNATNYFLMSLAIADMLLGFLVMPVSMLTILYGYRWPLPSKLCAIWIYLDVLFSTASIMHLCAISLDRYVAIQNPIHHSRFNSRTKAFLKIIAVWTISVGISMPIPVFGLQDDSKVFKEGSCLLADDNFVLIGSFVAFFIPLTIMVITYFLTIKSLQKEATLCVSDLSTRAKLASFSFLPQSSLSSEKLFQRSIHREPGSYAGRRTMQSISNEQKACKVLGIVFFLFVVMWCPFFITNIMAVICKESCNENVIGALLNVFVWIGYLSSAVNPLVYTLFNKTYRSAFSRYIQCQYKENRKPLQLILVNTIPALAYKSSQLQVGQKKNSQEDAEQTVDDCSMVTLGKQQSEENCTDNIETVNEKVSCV

D(1A) dopamine receptor [3] = target: T2, D(1A) dopamine receptor (Rattus norvegicus, UniProt P18901); experiment: In vitro ability to displace [3H]SCH-23390 binding from Dopamine receptor D1 in rat striatal membrane.; assay type: cell membranes
T2 sequence (P18901 whole entry): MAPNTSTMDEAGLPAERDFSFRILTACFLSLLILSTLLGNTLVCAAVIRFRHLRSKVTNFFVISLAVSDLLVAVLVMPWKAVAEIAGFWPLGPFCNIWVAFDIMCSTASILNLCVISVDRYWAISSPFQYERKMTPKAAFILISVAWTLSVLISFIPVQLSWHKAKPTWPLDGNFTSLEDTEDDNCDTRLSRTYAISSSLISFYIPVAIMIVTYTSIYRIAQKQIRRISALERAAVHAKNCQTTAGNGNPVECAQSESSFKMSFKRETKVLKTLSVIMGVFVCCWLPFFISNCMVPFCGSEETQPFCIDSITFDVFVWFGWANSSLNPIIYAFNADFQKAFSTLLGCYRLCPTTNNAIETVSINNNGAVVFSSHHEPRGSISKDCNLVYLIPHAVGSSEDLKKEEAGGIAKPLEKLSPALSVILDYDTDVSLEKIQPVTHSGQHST
In short: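 Striatal membranes from male Sprague-Dawley rats, washed in Tris-HCl with 5 mM EDTA. Resuspended at 1.00 mg wet weight/750 µL in 50 mM Tris-HCl pH 7.4 with 120 mM NaCl, 5 mM KCl, 2 mM CaCl2 and 1 mM MgCl2. [3H]SCH23390 competition in duplicate, 15 min at 37 °C, filtered. Nonspecific binding defined with 1 µM final SCH23390. Ki = IC50/(1 + D/Kd).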

Mus musculus [4] = experiment: In vivo Antipsychotic activity was quantified by induction of catalepsy in mice; assay type: functional
In short: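 Male CD1 mice, 27 ± 3 g, 6-12 per group, tested 30 min after dosing. Forepaws placed on one horizontal wire, hindpaws on another 6 cm away and 2 cm lower. Holding the posture for more than 30 s scored as catalepsy. ED50 by Litchfield-Wilcoxon.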

Mus musculus [5] = experiment: In vivo Antipsychotic activity was quantified by inhibition of apomorphine-induced climbing(CL 95%) by mice; assay type: functional
In short: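 Male CD1 mice given test drug or vehicle, then 2 mg/kg apomorphine 30 min later. Housed singly in wire cylinders; 6 per dose, 12 controls. Climbing scored 0-2 every 10 min over 30 min. Scores at 20 and 30 min summed and averaged per group. ED50 from nonlinear curve fitting.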

D(1A) dopamine receptor [6] = target: T2, D(1A) dopamine receptor; experiment: In vitro ability to displace [3H]SCH-23390 binding from Dopamine 1 (D1) receptor in rat striatal membrane.; assay type: cell membranes
[7] = target: T1, 5-hydroxytryptamine receptor 2A; experiment: Compound was tested in vitro for its binding affinity towards 5-hydroxytryptamine 2A receptor from rat frontal cortex using [3H]-ketanserin as radioligand; assay type: tissue-based
In short: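 Frontal cortex from male 200-250-g Sprague-Dawley rats, homogenized in 0.32 M sucrose, then washed. Pellet incubated 15 min at 37 °C to strip endogenous 5-HT. Assay buffer Tris-HCl pH 8.07 with 4 mM CaCl2 and 0.1% ascorbic acid. [3H]ketanserin competition run in triplicate, 30 min at 37 °C, with GF/C filtration. Nonspecific binding defined with methysergide. Ki = IC50/(1 + D/Kd), with Kd taken from saturation binding.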

| SMILES | Ki [2] | Ki (D(1A) dopamine receptor [3]) | Ki (D(1A) dopamine receptor [6]) | Ki [7] | pA2 [1] | ED50 (Mus musculus [4]) | ED50 (Mus musculus [5]) |
| --- | --- | --- | --- | --- | --- | --- | --- |
| COc1ccccc1N1CCN(CC2CC(=O)c3ccccc32)CC1.Cl (stereo unspecified) | 891 nM | 3720 nM | – | – | 6.21 | > 8 mg/kg | > 8 mg/kg |
| Cl.O=C(CCCN1CCN(CCC2CCc3sccc3C2=O)CC1)c1ccc(F)cc1 (stereo unspecified) | – | – | 3090 nM | 288 nM | 6.83 | > 15 mg/kg | > 15 mg/kg |
| O=C(c1ccc(F)cc1)C1CCN(CCC2CCc3ccccc3C2=O)CC1 (stereo unspecified) | – | – | – | – | 7.47 | – | – |
| Cl.O=C(CCCN1CCN(CC2CC(=O)c3ccsc3C2)CC1)c1ccc(F)cc1 (stereo unspecified) | 107 nM | – | 1350 nM | – | 7.79 | > 2 mg/kg | > 8 mg/kg |
| CN1CCN(C2=Nc3cc(Cl)ccc3Nc3ccccc32)CC1 [CLOZAPINE] | – | – | – | – | – | > 50 mg/kg | 2.21 mg/kg |
| O=C(CCCN1CCN(CCC2Cc3ccccc3C2=O)CC1)c1ccc(F)cc1 (stereo unspecified) | 123 nM | – | 1320 nM | – | 7.3 | – | – |
| O=C1CC(CN2CCC(C(=O)c3ccc(F)cc3)CC2)Cc2ccccc21 (stereo unspecified) | – | – | – | – | 7.86 | – | – |
| O=C(CCCN1CCN(CCC2Cc3sccc3C2=O)CC1)c1ccc(F)cc1 (stereo unspecified) | 42.7 nM | 324 nM | – | – | 7.63 | > 15 mg/kg | 3.34 mg/kg |
| Cc1nc2n(c(=O)c1CCN1CCC(c3noc4cc(F)ccc34)CC1)CCCC2 [RISPERIDONE] | – | – | – | – | – | > 2 mg/kg | 0.09 mg/kg |
| O=C(CCCN1CCC(O)(c2ccc(Cl)cc2)CC1)c1ccc(F)cc1 [HALOPERIDOL] | – | – | – | – | – | 0.67 mg/kg | 0.14 mg/kg |
| O=C(CCCN1CCN(CCC2CCc3ccccc3C2=O)CC1)c1ccc(F)cc1 (stereo unspecified) | 72.4 nM | – | 1350 nM | – | 7.35 | – | – |
| Cl.O=C(CCCN1CCN(CC2CC(=O)c3ccccc32)CC1)c1ccc(F)cc1 (stereo unspecified) | 45.7 nM | 7080 nM | – | – | 7.2 | > 8 mg/kg | > 8 mg/kg |
| O=C(c1ccc(F)cc1)C1CCN(CCC2Cc3ccccc3C2=O)CC1 (stereo unspecified) | – | – | – | – | 8.12 | – | – |
| Cl.O=C1CC(CN2CCC(C(=O)c3ccc(F)cc3)CC2)Cc2sccc21 (stereo unspecified) | 57.5 nM | – | 427 nM | – | 7.82 | > 16 mg/kg | 1.25 mg/kg |
| COc1ccccc1N1CCN(CC2CC(=O)c3ccsc3C2)CC1.Cl (stereo unspecified) | 1510 nM | – | > 10000 nM | – | 5.9 | > 8 mg/kg | > 8 mg/kg |
| COc1ccccc1N1CCN(CC2CC(=O)c3ccccc3C2)CC1 (stereo unspecified) | 513 nM | – | – | – | 6.48 | – | – |
| COc1ccccc1N1CCN(CCC2CCc3sccc3C2=O)CC1.Cl (stereo unspecified) | 145 nM | – | 5370 nM | – | 6.95 | > 8 mg/kg | > 8 mg/kg |
| Cl.O=C1c2ccsc2CCC1CCN1CCC(c2noc3cc(F)ccc23)CC1 (stereo unspecified) | – | – | 295 nM | 2.75 nM | 9.87 | > 2 mg/kg | 0.79 mg/kg |

Further lines, with some results ahead:

| Ki [2] | Ki (D(1A) dopamine receptor [3]) | Ki (D(1A) dopamine receptor [6]) | Ki [7] | SMILES | pA2 [1] | ED50 (Mus musculus [4]) | ED50 (Mus musculus [5]) |
| --- | --- | --- | --- | --- | --- | --- | --- |
| 13.2 nM | – | – | – | O=C(c1ccc(F)cc1)C1CCN(CCC2CCCc3ccccc3C2=O)CC1 (stereo unspecified) | 6.75 | – | – |
| 11.2 nM | – | 562 nM | – | Cl.O=C(c1ccc(F)cc1)C1CCN(CCC2CCc3ccsc3C2=O)CC1 (stereo unspecified) | – | > 4 mg/kg | 1.98 mg/kg |
| 17.8 nM | – | – | – | O=C(CCCN1CCN(CC2CC(=O)c3ccccc3C2)CC1)c1ccc(F)cc1 (stereo unspecified) | 7.27 | – | – |
| 26.3 nM | 1550 nM | – | – | Cl.O=C1CC(CN2CCC(C(=O)c3ccc(F)cc3)CC2)c2ccccc21 (stereo unspecified) | 8.13 | > 4 mg/kg | > 7 mg/kg |
| 1.74 nM | 126 nM | – | – | Cl.O=C1c2ccsc2CC1CCN1CCC(c2noc3cc(F)ccc23)CC1 (stereo unspecified) | – | > 20 mg/kg | 0.47 mg/kg |
| 1.45 nM | 1380 nM | – | – | Cl.O=C(c1ccc(F)cc1)C1CCN(CCC2CCc3sccc3C2=O)CC1 (stereo unspecified) | 9.02 | > 4 mg/kg | 2.03 mg/kg |
| 7.08 nM | 2510 nM | – | – | O=C(O)C(=O)O.O=C(c1ccc(F)cc1)C1CCN(CCC2Cc3sccc3C2=O)CC1 (stereo unspecified) | 8.92 | > 16 mg/kg | 65 mg/kg |
| 4.68 nM | – | 129 nM | – | Cl.O=C1CC(CN2CCC(c3noc4cc(F)ccc34)CC2)Cc2sccc21 (stereo unspecified) | 9.13 | > 8 mg/kg | 1.46 mg/kg |
| 40.7 nM | 1480 nM | – | – | COc1ccccc1N1CCN(CCC2CCc3ccccc3C2=O)CC1 (stereo unspecified) | 6.72 | – | – |
| 6.76 nM | – | 135 nM | – | Cl.O=C1c2sccc2CCC1CCN1CCC(c2noc3cc(F)ccc23)CC1 (stereo unspecified) | – | > 2 mg/kg | 0.5 mg/kg |
